Source: ChEMBL document CHEMBL3351548, “UNC2025, a potent and orally bioavailable MER/FLT3 dual inhibitor” (J Med Chem, 2014)
Calls of active or inactive are those of the source. The rule behind the calls is not given here.

Key:
[1] = Tmax in Swiss albino mouse at 3 mg/kg, po; format: ADME, organism-based; parameters: dose 3 mg/kg, route oral; settings: in vivo
Method in brief: (§1)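 Mouse PK after single intravenous or oral dose; n = 3 mice per time point. Parameters reported: T1/2, Cmax, AUClast, Vss and CL for iv; Tmax, Cmax, AUClast and %F for po. One iv formulation given is 7.5% v/v N-methyl pyrrolidone with 20% cremophor EL in water.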

[2] = Cmax in Swiss albino mouse at 3 mg/kg, po; format: ADME, organism-based; parameters: dose 3 mg/kg, route oral; settings: in vivo; method in brief: as §1
[3] = Volume of distribution at steady state in Swiss albino mouse at 3 mg/kg, iv; format: ADME, organism-based; parameters: dose 3 mg/kg, route intravenous; settings: in vivo, read-out: Vdss; method in brief: as §1
[4] = AUClast in Swiss albino mouse at 3 mg/kg, iv; format: ADME, organism-based; parameters: time 0 - last, dose 3 mg/kg, route intravenous; settings: plasma; method in brief: as §1
[5] = test system: Mus musculus; test: Oral bioavailability in Swiss albino mouse at 3 mg/kg; format: ADME, organism-based; settings: in vivo; method in brief: as §1
[6] = AUClast in Swiss albino mouse at 3 mg/kg, po; format: ADME, organism-based; parameters: time 0 - last, dose 3 mg/kg, route oral; settings: plasma; method in brief: as §1
[7] = Half life in Swiss albino mouse at 3 mg/kg, iv; format: ADME, organism-based; parameters: dose 3 mg/kg, route intravenous; settings: in vivo; method in brief: as §1
[8] = Cmax in Swiss albino mouse at 3 mg/kg, iv; format: ADME, organism-based; parameters: dose 3 mg/kg, route intravenous; settings: in vivo; method in brief: as §1
[9] = Clearance in Swiss albino mouse at 3 mg/kg, iv; format: ADME, organism-based; parameters: dose 3 mg/kg, route intravenous; settings: in vivo; method in brief: as §1
[10] = Volume of distribution at steady state in Swiss albino mouse at 1 mg/kg, iv; format: ADME, organism-based; parameters: dose 1 mg/kg, route intravenous; settings: in vivo, read-out: Vdss; method in brief: as §1
[11] = Half life in Swiss albino mouse at 1 mg/kg, iv; format: ADME, organism-based; parameters: dose 1 mg/kg, route intravenous; settings: in vivo; method in brief: as §1
[12] = Clearance in Swiss albino mouse at 1 mg/kg, iv; format: ADME, organism-based; parameters: dose 1 mg/kg, route intravenous; settings: in vivo; method in brief: as §1
[13] = AUClast in Swiss albino mouse at 1 mg/kg, iv; format: ADME, organism-based; parameters: dose 1 mg/kg, route intravenous, time 0 - last; settings: plasma; method in brief: as §1
[14] = test system: Mus musculus; test: Oral bioavailability in Swiss albino mouse at 10 mg/kg; format: ADME, organism-based; settings: in vivo; method in brief: as §1
[15] = Cmax in Swiss albino mouse at 10 mg/kg, po; format: ADME, organism-based; parameters: dose 10 mg/kg, route oral; settings: in vivo; method in brief: as §1
[16] = AUClast in Swiss albino mouse at 10 mg/kg, po; format: ADME, organism-based; parameters: time 0 - last, dose 10 mg/kg, route oral; settings: plasma; method in brief: as §1
[17] = Cmax in Swiss albino mouse at 1 mg/kg, iv; format: ADME, organism-based; parameters: dose 1 mg/kg, route intravenous; settings: in vivo; method in brief: as §1
[18] = Tmax in Swiss albino mouse at 10 mg/kg, po; format: ADME, organism-based; parameters: dose 10 mg/kg, route oral; settings: in vivo; method in brief: as §1
[19] = target: T1, Tyrosine-protein kinase Mer (Homo sapiens) (UniProt Q12866); settings: A549, 50 to 300 nM
T1 sequence (whole entry): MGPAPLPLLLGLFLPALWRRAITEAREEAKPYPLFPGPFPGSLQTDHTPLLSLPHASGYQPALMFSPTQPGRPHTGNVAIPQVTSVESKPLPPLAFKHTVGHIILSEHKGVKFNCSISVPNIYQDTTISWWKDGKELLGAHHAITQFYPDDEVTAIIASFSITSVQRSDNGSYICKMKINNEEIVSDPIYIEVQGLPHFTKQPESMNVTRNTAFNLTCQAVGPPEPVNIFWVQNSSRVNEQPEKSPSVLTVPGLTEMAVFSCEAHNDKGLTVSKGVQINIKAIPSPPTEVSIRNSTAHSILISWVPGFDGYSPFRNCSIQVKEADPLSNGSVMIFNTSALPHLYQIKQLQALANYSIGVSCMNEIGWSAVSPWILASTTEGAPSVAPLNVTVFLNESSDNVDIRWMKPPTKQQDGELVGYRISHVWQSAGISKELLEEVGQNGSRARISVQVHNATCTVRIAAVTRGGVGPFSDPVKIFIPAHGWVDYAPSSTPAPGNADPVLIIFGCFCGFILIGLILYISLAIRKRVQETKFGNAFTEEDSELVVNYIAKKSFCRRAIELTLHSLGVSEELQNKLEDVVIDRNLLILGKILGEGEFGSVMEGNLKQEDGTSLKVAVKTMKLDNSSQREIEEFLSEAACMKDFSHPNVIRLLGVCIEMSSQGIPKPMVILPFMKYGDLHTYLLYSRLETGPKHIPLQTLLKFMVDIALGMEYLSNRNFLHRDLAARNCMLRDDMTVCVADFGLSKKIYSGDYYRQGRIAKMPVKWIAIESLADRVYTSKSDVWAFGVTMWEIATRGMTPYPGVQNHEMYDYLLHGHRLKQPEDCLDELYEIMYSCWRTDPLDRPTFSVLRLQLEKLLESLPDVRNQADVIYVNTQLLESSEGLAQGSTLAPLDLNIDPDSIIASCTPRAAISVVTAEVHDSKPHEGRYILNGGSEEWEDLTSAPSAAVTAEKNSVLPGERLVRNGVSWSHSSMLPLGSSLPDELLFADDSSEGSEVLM

[20] = target: Receptor-type tyrosine-protein kinase FLT3 (Homo sapiens) (UniProt P36888); settings: MOLM-14, 10 to 50 nM
Chain of Receptor-type tyrosine-protein kinase FLT3 (Homo sapiens) (P36888 whole entry): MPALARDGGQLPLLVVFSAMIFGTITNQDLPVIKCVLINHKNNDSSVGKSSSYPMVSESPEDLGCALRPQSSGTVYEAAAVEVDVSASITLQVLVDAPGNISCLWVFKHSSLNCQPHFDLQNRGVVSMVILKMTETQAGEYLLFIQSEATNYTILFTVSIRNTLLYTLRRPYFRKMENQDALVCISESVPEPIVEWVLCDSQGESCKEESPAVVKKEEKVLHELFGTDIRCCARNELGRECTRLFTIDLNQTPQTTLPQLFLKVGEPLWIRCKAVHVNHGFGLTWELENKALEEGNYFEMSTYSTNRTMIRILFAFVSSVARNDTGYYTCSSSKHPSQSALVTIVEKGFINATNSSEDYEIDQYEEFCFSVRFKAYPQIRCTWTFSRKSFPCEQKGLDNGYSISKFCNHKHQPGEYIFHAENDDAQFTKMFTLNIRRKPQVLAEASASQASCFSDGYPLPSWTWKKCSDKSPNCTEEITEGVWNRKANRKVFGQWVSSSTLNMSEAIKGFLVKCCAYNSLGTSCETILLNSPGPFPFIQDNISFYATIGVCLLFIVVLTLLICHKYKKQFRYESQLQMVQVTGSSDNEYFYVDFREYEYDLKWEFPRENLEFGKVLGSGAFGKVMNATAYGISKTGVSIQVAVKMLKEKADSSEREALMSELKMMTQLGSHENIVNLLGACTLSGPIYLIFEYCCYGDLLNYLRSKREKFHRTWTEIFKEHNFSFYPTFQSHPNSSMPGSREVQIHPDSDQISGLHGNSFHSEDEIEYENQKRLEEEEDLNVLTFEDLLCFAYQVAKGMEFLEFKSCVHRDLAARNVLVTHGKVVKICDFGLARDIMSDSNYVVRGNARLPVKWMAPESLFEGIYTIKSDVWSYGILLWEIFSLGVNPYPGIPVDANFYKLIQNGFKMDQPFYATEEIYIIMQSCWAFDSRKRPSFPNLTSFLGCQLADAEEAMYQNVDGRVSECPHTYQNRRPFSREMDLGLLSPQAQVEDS

[21] = Kinetic solubility of the compound in normal saline at pH 7.4; format: physicochemical; settings: buffer
[22] = test system: Plasma; test: Fraction unbound in plasma of human 697 cells xenografted NOD.Cg-Prkdcscid Il2rgtm1Wjl/SzJ mouse at 3 mg/kg, po administered as single dose measured after 30 mins post dose; format: ADME, organism-based; parameters: dose 3 mg/kg, route oral; settings: in vivo, 0.5 h
[23] = target: NT-3 growth factor receptor (Homo sapiens, UniProt Q16288); test: Inhibition of TRKC (unknown origin) by Off-chip Mobility Shift Assay
Chain of NT-3 growth factor receptor (Q16288 whole entry): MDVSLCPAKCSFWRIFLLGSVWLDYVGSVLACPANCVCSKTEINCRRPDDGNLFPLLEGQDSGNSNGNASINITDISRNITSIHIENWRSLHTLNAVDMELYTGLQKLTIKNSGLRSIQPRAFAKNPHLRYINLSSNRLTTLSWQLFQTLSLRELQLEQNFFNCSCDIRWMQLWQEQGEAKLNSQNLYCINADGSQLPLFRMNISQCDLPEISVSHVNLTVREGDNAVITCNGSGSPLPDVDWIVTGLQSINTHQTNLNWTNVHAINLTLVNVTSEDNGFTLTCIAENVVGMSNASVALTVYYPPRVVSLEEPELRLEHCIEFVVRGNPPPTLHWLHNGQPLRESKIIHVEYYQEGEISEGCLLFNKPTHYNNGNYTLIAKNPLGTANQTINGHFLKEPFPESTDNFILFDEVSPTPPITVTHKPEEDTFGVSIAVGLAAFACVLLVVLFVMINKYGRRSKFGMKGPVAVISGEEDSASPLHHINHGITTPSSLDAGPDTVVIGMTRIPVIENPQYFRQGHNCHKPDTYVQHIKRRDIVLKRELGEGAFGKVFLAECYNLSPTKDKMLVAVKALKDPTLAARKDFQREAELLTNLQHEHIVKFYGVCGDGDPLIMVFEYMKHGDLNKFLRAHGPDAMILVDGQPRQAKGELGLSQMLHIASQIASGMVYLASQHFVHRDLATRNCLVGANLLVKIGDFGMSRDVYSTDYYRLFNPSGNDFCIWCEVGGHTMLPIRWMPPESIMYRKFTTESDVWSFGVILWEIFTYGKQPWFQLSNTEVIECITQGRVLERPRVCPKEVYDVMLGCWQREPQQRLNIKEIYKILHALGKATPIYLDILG
Method in brief: (§2)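 Kinase panel run in duplicate using a microcapillary electrophoresis (mobility shift) assay. Screening concentration was 100 nM. IC50 values were then determined at each kinase's ATP Km.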

[24] = target: STE20-like serine/threonine-protein kinase (Homo sapiens, UniProt Q9H2G2); test: Inhibition of SLK (unknown origin) by Off-chip Mobility Shift Assay; method in brief: as §2
Chain of STE20-like serine/threonine-protein kinase (Q9H2G2 whole entry): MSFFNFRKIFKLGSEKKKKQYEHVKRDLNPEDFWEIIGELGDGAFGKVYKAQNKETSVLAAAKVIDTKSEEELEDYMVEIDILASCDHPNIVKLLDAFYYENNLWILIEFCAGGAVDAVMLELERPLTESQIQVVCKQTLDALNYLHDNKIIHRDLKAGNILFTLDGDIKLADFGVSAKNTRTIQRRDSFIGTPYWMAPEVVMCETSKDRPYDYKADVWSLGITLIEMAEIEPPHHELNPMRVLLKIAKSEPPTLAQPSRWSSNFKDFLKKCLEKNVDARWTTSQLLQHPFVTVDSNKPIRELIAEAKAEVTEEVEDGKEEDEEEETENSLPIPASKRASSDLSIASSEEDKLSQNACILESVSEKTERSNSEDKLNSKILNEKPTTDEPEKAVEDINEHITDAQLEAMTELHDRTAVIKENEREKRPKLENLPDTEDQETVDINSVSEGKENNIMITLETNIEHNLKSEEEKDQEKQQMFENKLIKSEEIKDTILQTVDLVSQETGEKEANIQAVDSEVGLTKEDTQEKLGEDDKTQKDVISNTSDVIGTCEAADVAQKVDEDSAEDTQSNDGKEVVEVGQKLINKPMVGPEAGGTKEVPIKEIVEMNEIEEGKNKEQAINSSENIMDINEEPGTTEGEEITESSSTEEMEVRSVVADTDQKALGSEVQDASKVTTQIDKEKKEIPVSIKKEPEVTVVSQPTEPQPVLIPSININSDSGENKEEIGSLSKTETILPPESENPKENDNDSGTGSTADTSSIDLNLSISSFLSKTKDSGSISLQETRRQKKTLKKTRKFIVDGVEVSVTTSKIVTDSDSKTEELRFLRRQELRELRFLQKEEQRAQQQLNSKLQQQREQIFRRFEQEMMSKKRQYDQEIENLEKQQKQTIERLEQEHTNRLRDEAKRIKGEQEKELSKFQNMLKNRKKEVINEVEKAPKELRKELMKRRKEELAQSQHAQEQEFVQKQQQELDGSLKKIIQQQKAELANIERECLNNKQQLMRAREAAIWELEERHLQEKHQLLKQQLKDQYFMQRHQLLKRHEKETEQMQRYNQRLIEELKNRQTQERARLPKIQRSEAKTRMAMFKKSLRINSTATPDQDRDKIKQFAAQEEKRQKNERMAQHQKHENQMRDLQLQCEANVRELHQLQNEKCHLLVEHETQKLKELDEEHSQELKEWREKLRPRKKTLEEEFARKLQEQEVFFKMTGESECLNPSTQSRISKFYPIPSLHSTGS

[25] = target: T2, NUAK family SNF1-like kinase 1 (Homo sapiens, UniProt O60285); test: Inhibition of Nuak1 (unknown origin) by Off-chip Mobility Shift Assay; method in brief: as §2
T2 sequence (O60285 whole entry): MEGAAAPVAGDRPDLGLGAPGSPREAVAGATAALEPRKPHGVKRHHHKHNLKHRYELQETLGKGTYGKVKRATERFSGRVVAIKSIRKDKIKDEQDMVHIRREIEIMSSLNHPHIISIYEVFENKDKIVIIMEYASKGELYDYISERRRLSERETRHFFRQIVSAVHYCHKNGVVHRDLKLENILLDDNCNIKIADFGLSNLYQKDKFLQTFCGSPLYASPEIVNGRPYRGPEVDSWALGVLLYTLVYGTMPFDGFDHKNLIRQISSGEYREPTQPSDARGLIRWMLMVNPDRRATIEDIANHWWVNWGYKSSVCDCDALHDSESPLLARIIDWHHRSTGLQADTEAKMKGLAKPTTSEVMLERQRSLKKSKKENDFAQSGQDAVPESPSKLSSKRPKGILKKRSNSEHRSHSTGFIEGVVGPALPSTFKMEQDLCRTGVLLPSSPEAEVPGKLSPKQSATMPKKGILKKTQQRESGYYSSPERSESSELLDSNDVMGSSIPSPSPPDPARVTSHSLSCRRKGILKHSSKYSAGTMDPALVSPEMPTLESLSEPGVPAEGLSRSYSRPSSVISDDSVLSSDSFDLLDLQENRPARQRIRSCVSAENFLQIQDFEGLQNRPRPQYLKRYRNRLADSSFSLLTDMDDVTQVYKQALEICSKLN

[26] = Plasma concentration in human 697 cells xenografted NOD.Cg-Prkdcscid Il2rgtm1Wjl/SzJ mouse at 3 mg/kg, po administered as single dose measured after 30 mins post dose; format: ADME, organism-based; parameters: dose 3 mg/kg, route oral
[27] = Plasma protein binding in human 697 cells xenografted NOD.Cg-Prkdcscid Il2rgtm1Wjl/SzJ mouse at 3 mg/kg, po administered as single dose measured after 30 mins post dose; format: ADME, organism-based; parameters: dose 3 mg/kg, route oral; settings: read-out: PPB (converted)
Method in brief: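 Plasma protein binding was measured in mice, n = 3.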

[28] = target: Mast/stem cell growth factor receptor Kit (Homo sapiens, UniProt P10721); test: Inhibition of Kit (unknown origin) by Off-chip Mobility Shift Assay; method in brief: as §2
[29] = test system: 697; test: Inhibition of Mer phosphorylation in human 697 cells xenografted in NOD.Cg-Prkdcscid Il2rgtm1Wjl/SzJ mouse at 3 mg/kg, po administered as single dose measured after 30 mins post dose by densitometry relative to control; format: functional; settings: Mus musculus, 697, 0.5 h
Method in brief: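 NSG mice received 2 × 10^6 697 B-ALL cells by tail-vein injection, with 14 days for engraftment. A single 3 mg/kg dose or saline vehicle (10 mL/kg) was given by oral gavage, and femurs were taken 30 min later. Marrow cells were held 10 min at room temperature in RPMI with 20% FBS and 240 μM pervanadate. Mer was then immunoprecipitated and p-Mer/total Mer quantified by Western densitometry; n = 6.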

[30] = target: Hepatocyte growth factor receptor (Homo sapiens, UniProt P08581); test: Inhibition of Met (unknown origin) by Off-chip Mobility Shift Assay; method in brief: as §2
Chain of Hepatocyte growth factor receptor (P08581 whole entry): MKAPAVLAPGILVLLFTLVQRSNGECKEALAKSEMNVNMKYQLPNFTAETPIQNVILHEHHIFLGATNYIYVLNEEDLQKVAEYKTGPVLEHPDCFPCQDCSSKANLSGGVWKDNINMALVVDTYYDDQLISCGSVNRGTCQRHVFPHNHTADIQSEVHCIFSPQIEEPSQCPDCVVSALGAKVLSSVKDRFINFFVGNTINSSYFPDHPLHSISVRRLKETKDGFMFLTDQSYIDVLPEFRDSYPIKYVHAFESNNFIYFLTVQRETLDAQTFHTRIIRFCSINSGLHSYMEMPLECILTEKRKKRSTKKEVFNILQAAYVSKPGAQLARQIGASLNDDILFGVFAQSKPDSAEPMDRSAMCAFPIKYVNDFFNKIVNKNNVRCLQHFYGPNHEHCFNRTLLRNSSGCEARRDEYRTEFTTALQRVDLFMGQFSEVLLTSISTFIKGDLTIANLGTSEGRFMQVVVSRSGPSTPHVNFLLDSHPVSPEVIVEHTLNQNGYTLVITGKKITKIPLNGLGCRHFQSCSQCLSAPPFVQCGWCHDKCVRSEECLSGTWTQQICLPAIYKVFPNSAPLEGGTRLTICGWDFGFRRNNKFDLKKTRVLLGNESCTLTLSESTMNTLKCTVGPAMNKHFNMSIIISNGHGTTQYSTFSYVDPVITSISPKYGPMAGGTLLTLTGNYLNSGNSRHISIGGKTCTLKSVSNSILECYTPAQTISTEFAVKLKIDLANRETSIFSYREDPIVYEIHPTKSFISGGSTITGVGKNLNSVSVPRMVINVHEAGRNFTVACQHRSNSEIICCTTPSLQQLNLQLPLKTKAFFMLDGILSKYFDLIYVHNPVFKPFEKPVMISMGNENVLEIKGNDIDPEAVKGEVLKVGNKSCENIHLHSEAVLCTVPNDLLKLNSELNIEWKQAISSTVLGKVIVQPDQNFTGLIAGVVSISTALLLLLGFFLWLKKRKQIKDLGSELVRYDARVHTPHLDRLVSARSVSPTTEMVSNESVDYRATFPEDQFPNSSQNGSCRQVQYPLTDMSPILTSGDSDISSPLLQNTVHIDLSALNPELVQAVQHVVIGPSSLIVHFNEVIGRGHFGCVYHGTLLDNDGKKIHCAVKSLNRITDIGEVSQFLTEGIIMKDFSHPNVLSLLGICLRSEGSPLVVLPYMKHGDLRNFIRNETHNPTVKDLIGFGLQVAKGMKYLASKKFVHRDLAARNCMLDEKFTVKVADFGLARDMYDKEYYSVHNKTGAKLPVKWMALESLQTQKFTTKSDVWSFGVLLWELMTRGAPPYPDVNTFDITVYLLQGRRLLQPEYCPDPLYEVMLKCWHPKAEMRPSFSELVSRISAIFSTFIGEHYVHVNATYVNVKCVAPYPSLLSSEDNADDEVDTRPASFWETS

| Tmax [1] | Cmax [2] | Vd [3] | AUC(0-t) [4] | F [5] | AUC(0-t) [6] | half-life [7] | Cmax [8] | clearance [9] | SMILES | other results |
| --- | --- | --- | --- | --- | --- | --- | --- | --- | --- | --- |
| 15 min | 420 nM | 5.3 L/kg | 1 µM·h | 67% | 0.69 µM·h | 72 min | 1200 nM | 76 mL/min/kg | CN1CCN(S(=O)(=O)c2ccc(-c3cn([C@H]4CC[C@H](O)CC4)c4nc(NCCC5CC5)ncc34)c(F)c2)CC1 |  |
| 60 min | 1300 nM | 2 L/kg | 12 µM·h | 78% | 9 µM·h | 264 min | 6500 nM | 7.2 mL/min/kg | CN1CCN(Cc2ccc(-c3cn([C@H]4CC[C@H](O)CC4)c4nc(NCCC5CC5)ncc34)cc2)CC1 |  |
|  |  |  |  |  |  |  |  |  | CCCCNc1ncc2c(-c3ccc(S(=O)(=O)N4CCN(C)CC4)c(F)c3)cn([C@H]3CC[C@H](O)CC3)c2n1 | Vd [10]: 5.5 L/kg; half-life [11]: 48 min; clearance [12]: 103 mL/min/kg; AUC(0-t) [13]: 0.27 µM·h; F [14]: 25%; Cmax [15]: 390 nM; AUC(0-t) [16]: 0.66 µM·h; Cmax [17]: 400 nM; Tmax [18]: 15 min |
| 15 min | 160 nM | 0.78 L/kg | 1.4 µM·h | 8.4% | 0.12 µM·h | 13.8 min | 7900 nM | 70 mL/min/kg | CCCCNc1ncc2c(-c3ccc(S(=O)(=O)N4CCOCC4)cc3)cn([C@H]3CC[C@H](O)CC3)c2n1 |  |
|  |  |  |  |  |  |  |  |  | CCCCNc1ncc2c(-c3ccc(CN4CCN(C)CC4)cc3)cn([C@H]3CC[C@H](O)CC3)c2n1 [listing 1 of 2 here] | inhibition [19]: Active; inhibition [20]: Active |
| 30 min | 13 nM | 0.43 L/kg | 3.3 µM·h | 0.3% | 0.01 µM·h | 138 min | 16000 nM | 30 mL/min/kg | CCCCNc1ncc2c(-c3ccc(S(=O)(=O)N4CCOCC4)cc3)nn([C@H]3CC[C@H](O)CC3)c2n1 |  |
|  |  |  |  |  |  |  |  |  | CCCCNc1ncc2c(-c3ccc(CN4CCN(C)CC4)cc3)cn([C@H]3CC[C@H](O)CC3)c2n1.Cl | Kinetic_solubility [21]: 38 µg/mL |
| 30 min | 1600 nM | 2.3 L/kg | 9.2 µM·h | 100% | 9.2 µM·h | 228 min | 4100 nM | 9.2 mL/min/kg | CCCCNc1ncc2c(-c3ccc(CN4CCN(C)CC4)cc3)cn([C@H]3CC[C@H](O)CC3)c2n1 [listing 2 of 2 here] | Cp(f) [22]: 22 nM; IC50 [23]: 4.38 nM; IC50 [24]: 6.14 nM; IC50 [25]: 7.97 nM; concentration at 0.5 h [26]: 1600 nM; fraction unbound at 0.5 h [27]: 0.014; IC50 [28]: 8.18 nM; inhibition in vivo at 3 mg/kg [29]: > 90%; IC50 [30]: 364 nM |
